Experimental data as given in ChEMBL document CHEMBL5674869, “The Histone Methyltransferase Inhibitor A-366 Uncovers a Role for G9a/GLP in the Epigenetics of Leukemia” (PLoS One, 2015).
pEC50: −log10 of the molar value. Active and inactive are the calls of the source. The calls are words filed in the database; no cut-off is given here.

How the values were obtained:
MV4-11 [1] = assay: Antitumor activity against human MV4-11 cells xenografted in SCID/beige mouse assessed as tumor growth inhibition at 30 mg/kg/day via osmotic-mini pump for 14 days; assay type: functional; conditions: MV4-11, 336 h, time 14 day
Summary of the method: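 MV4;11 cells mixed with 50% Matrigel, 5 x 10^6 cells injected subcutaneously in flank of 6–8 week old female SCID-beige mice. At ~200 mm3, mice allocated by tumor volume (n = 10/group). Dosed by osmotic mini-pump in 98% PEG-400/2% Tween-80 for 14 days. Calipers read 2 times weekly, V = (L x W2)/2. %TGI computed from control versus treated mean tumor volumes.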

[2] = biological target: T1, Histone-lysine N-methyltransferase EHMT2 (Homo sapiens) (UniProt Q96KQ7); assay: Inhibition of G9a in human HL-60 cells assessed as increase in cell differentiation marker CD11b for 14 days by flow cytometry; conditions: time 14.0 day
T1 sequence (whole entry): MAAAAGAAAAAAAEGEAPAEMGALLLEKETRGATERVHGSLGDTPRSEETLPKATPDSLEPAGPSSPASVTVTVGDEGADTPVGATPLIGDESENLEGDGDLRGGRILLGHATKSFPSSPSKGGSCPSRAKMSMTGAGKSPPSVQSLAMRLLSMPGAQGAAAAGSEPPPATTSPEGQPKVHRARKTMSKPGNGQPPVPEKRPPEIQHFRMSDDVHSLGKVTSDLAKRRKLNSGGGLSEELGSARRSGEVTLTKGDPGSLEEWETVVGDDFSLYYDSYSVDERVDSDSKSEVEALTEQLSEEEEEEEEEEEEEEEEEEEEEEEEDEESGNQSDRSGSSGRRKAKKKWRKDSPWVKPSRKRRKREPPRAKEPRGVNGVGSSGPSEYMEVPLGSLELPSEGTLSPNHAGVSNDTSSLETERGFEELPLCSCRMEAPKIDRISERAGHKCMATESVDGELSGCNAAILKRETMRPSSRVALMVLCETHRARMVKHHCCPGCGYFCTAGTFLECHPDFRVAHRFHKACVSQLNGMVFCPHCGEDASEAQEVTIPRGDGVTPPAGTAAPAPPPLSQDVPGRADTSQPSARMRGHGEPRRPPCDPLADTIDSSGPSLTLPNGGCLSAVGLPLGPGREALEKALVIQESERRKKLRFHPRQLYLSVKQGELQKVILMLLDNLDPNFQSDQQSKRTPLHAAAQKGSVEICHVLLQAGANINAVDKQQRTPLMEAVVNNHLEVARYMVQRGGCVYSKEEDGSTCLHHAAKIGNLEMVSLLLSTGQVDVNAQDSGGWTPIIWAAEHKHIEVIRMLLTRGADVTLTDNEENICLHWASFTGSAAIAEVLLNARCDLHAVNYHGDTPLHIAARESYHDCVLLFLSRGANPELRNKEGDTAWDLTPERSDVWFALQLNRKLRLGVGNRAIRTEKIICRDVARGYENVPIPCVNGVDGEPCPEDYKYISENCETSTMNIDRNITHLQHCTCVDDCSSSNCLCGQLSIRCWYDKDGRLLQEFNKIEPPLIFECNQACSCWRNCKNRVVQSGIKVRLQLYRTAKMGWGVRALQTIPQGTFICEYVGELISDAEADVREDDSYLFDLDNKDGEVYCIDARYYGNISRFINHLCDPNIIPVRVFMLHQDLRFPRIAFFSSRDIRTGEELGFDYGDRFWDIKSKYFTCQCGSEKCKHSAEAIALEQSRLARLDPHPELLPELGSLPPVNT

[3] = biological target: T1, Histone-lysine N-methyltransferase EHMT2 (Homo sapiens); assay: Inhibition of G9a in human PC-3 cells assessed as effect on H3k27me3 levels at 0.3 to 3 uM after 72 hrs by Western blot analysis; assay type: cell-based; conditions: dose 0.3-3 µM
Summary of the method: (§1)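 PC-3 prostate cells incubated with DMSO, 0.3 or 3 μM compound for 72 h. Lysates probed by western blot with antibodies to H3K9me2, H3K4me2, H3K4me3, H3K9me3, H4K20me1, H4K20me3, H3K36me2 and H3K27me3.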

MV4-11 [4] = assay: Induction of cell morphology change in human MV4-11 cells assessed as increase in cytoplasm-nucleus ratio and nuclear lobulation at 5 uM after 10 days by Wright- Geimsa staining analysis; assay type: functional, cell-based; conditions: time 10.0 day
Summary of the method: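 MV4;11 cells exposed to DMSO or 5 μM compound for 10 days, then stained with a Wright-Giemsa kit. Morphology was examined for cytoplasm:nucleus ratio and nuclear lobulation.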

MV4-11 [5] = assay: Induction of cell cycle arrest in human MV4-11 cells assessed as increase in subG0/G1 cells after 14 days by propidium iodide staining based flow cytometry; assay type: functional; conditions: time 14.0 day
Summary of the method: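 MV4;11 cells treated 14 days with compound over a concentration range. They were then washed in cold PBS and stained 20 min with 50 μg/ml propidium iodide, 0.1 mg/ml RNase A, 0.1% BSA and 0.1% Triton X-100. Cell-cycle DNA content, including sub-G1/G0 fraction, measured by flow cytometry on BD LSR-II.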

HT-1080 [6] = assay: Antiproliferative activity against human HT-1080 cells upto 10 uM after 2 days by Cell-Titer-Glo assay; assay type: functional, cell-based; conditions: time 2.0 day
Summary of the method: (§2)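 ATCC tumor lines were grown in their recommended media with 10% FBS and STR-authenticated. Cells were exposed to compound for the stated number of days. Viable cells were read by CellTiter-Glo endpoint. Inhibition was the ratio of treated to untreated wells, with cell-free wells set as 100% inhibition. The EC50 was taken from the dose response.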

[7] = biological target: T1, Histone-lysine N-methyltransferase EHMT2 (Homo sapiens); assay: Inhibition of G9a in human PC-3 cells assessed as effect on H4k20me1 levels at 0.3 to 3 uM after 72 hrs by Western blot analysis; assay type: cell-based; conditions: dose 0.3-3 µM; summary of the method: as §1
MDA-MB-231 [8] = assay: Antiproliferative activity against human MDA-MB-231 cells assessed as effect on colony formation at 0.1 to 10 uM after 14 days by crystal violet staining based clonogenic assay; assay type: functional, cell-based; conditions: dose 0.1-10 µM, time 14.0 day
Summary of the method: (§3)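 Clonogenic assay: 500 live cells per well were seeded into six-well plates in drug-free medium. Compound diluted in culture medium was added 24 h later. Cells were cultured at 37°C, then fixed and stained with 0.2% crystal violet. Colonies were counted on an automated colony counter.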

[9] = biological target: T1, Histone-lysine N-methyltransferase EHMT2 (Homo sapiens); assay: Inhibition of G9a in human MV4-11 cells assessed as increase in cell differentiation marker CD11b for 14 days by flow cytometry; conditions: time 14.0 day
[10] = biological target: T1, Histone-lysine N-methyltransferase EHMT2 (Homo sapiens); assay: Inhibition of G9a in human PC-3 cells assessed as effect on H3k9me3 levels at 0.3 to 3 uM after 72 hrs by Western blot analysis; assay type: cell-based; conditions: dose 0.3-3 µM; summary of the method: as §1
HT-1080 [11] = assay: Antiproliferative activity against human HT-1080 cells after 5 days by Cell-Titer-Glo assay; assay type: functional, cell-based; conditions: HT-1080, 120 h; summary of the method: as §2
MCF7 = assay: Antiproliferative activity against human MCF7 cells assessed as inhibition of colony formation at 10 uM after 14 days by crystal violet staining based clonogenic assay; assay type: functional, cell-based; conditions: time 14.0 day; summary of the method: as §3
MDA-MB-231 [12] = assay: Antiproliferative activity against human MDA-MB-231 cells assessed as inhibition of colony formation at 10 uM after 14 days by crystal violet staining based clonogenic assay; assay type: functional, cell-based; conditions: time 14.0 day; summary of the method: as §3

Compound	inhibition in vivo at 30 mg/kg/day (MV4-11 [1]) [%]	inhibition [2]	inhibition [3]	Activity (MV4-11 [4])	Activity (MV4-11 [5])	Activity (HT-1080 [6])	inhibition [7]	Activity (MDA-MB-231 [8])	inhibition [9]	inhibition [10]	pEC50 (HT-1080 [11])	Activity (MCF7)	Activity (MDA-MB-231 [12])
COc1cc2c(cc1OCCCN1CCCC1)N=C(N)C21CCC1	45	Active	inactive	Active	Active	inactive	inactive	inactive	Active	inactive	–	–	–
COc1cc2c(NC3CCN(C(C)C)CC3)nc(C3CCCCC3)nc2cc1OCCCN1CCCC1	–	–	–	–	–	–	–	–	–	–	6.30	Active	Active
